From ChEMBL document CHEMBL1811814, “Synthesis and evaluation of indole, pyrazole, chromone and pyrimidine based conjugates for tumor growth inhibitory activities--development of highly efficacious cytotoxic agents” (Eur J Med Chem, 2010)

Assays:
Type in all cases: functional
[1] = system: SK-MEL-2; experiment: Growth inhibition of human SK-MEL-2 cells assessed tumor cell growth at 10^-5 M; set-up: scale not given: the % may be the effect or the level left
Method in brief: (§1)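 NCI 60-human-tumor-cell-line panel screen. Each compound was tested at a single concentration of 10^-5 M, and percent growth of tumor cells was recorded for each cell line. Growth inhibition was expressed from these percent-growth values.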

[2] = system: UO-31; experiment: Growth inhibition of human UO31 cells
[3] = system: MDA-MB-231; experiment: Growth inhibition of human MDA-MB-231 cells
[4] = system: TK-10; experiment: Growth inhibition of human TK10 cells
[5] = system: 786-0; experiment: Growth inhibition of human 786-0 cells assessed tumor cell growth at 10^-5 M; set-up: scale not given: the % may be the effect or the level left; method in brief: as §1
[6] = system: M14; experiment: Growth inhibition of human M14 cells
[7] = system: SF-539; experiment: Growth inhibition of human SF539 cells
[8] = system: OVCAR-8; experiment: Growth inhibition of human OVCAR8 cells
[9] = system: COLO 205; experiment: Growth inhibition of human COLO205 cells
[10] = system: PC-3; experiment: Growth inhibition of human PC3 cells assessed tumor cell growth at 10^-5 M; set-up: scale not given: the % may be the effect or the level left; method in brief: as §1
[11] = system: PC-3; experiment: Growth inhibition of human PC3 cells
[12] = Growth inhibition of human Hs 578T cells assessed tumor cell growth at 10^-5 M; set-up: scale not given: the % may be the effect or the level left; method in brief: as §1
[13] = system: SF-268; experiment: Growth inhibition of human SF268 cells
[14] = system: OVCAR-4; experiment: Growth inhibition of human OVCAR4 cells assessed tumor cell growth at 10^-5 M; set-up: scale not given: the % may be the effect or the level left; method in brief: as §1
[15] = system: HCT-15; experiment: Growth inhibition of human HCT15 cells
[16] = system: UACC-257; experiment: Growth inhibition of human UACC257 cells assessed tumor cell growth at 10^-5 M; set-up: scale not given: the % may be the effect or the level left
Method in brief: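 Single-dose screen at 10^-5 M across the 60 human tumor cell line panel, run to NCI standards. The value is the percent growth of each cell line in the presence of compound. Compounds active at this dose moved on to five-concentration testing (10^-4 to 10^-8 M).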

[17] = system: BT-549; experiment: Growth inhibition of human BT549 cells
[18] = system: ACHN; experiment: Growth inhibition of human ACHN cells
[19] = system: LOX IMVI; experiment: Growth inhibition of human LOXIMVI cells
[20] = system: MOLT-4; experiment: Growth inhibition of human MOLT4 cells
[21] = system: MDA-MB-435; experiment: Growth inhibition of human MDA-MB-435 cells
[22] = system: HOP-62; experiment: Growth inhibition of human HOP62 cells assessed tumor cell growth at 10^-5 M; set-up: scale not given: the % may be the effect or the level left; method in brief: as §1
[23] = system: OVCAR-8; experiment: Growth inhibition of human OVCAR8 cells assessed tumor cell growth at 10^-5 M; set-up: scale not given: the % may be the effect or the level left; method in brief: as §1
[24] = system: HCT-116; experiment: Growth inhibition of human HCT116 cells
[25] = system: K562; experiment: Growth inhibition of human K562 cells
[26] = system: 786-0; experiment: Growth inhibition of human 786-0 cells
[27] = read-out: LC50 (the source's name)

CC1=NN(c2cccc(Cl)c2)C(=O)/C1=C\C=C\c1ccccc1
Activity [1]: 74.62% | GI50 [2]: 1600 nM | CC50 [2, 27]: 7500 nM | GI50 [3]: 2200 nM | CC50 [3, 27]: > 100000 nM | GI50 [4]: 3100 nM | CC50 [4, 27]: > 100000 nM | Activity [5]: 35.48% | GI50 [6]: 1600 nM | CC50 [6, 27]: 7500 nM | GI50 [7]: 2500 nM | CC50 [7, 27]: > 100000 nM | GI50 [8]: 2600 nM | CC50 [8, 27]: > 100000 nM | GI50 [9]: 2300 nM | LC50 [9]: > 100000 nM | Activity [10]: 45.45% | GI50 [11]: 2900 nM | CC50 [11, 27]: > 100000 nM | Activity [12]: 132.74% | GI50 [13]: 2300 nM | CC50 [13, 27]: > 100000 nM | Activity [14]: -20.79% | GI50 [15]: 2200 nM | CC50 [15, 27]: > 100000 nM | Activity [16]: 63.3% | GI50 [17]: 1600 nM | CC50 [17, 27]: 6100 nM | GI50 [18]: 1700 nM | CC50 [18, 27]: 6100 nM | GI50 [19]: 1400 nM | CC50 [19, 27]: 6700 nM | GI50 [20]: 3100 nM | LC50 [20]: > 100000 nM | GI50 [21]: 2500 nM | CC50 [21, 27]: > 100000 nM | Activity [22]: 6.78% | Activity [23]: 0.37% | GI50 [24]: 1500 nM | CC50 [24, 27]: 6100 nM | GI50 [25]: 2800 nM | CC50 [25, 27]: > 100000 nM | GI50 [26]: 2100 nM
